# Screening data (PubChem)
# In the library only some 2.3% were active in any assay of this set; here they are far more common.
# CAL PDZ FP-1: human CAL PDZ-peptide interaction inhibition; purified CAL PDZ, TMR-peptide fluorescence polarization, 1 h; AID 504414; Q9HD26; inhibition, % at 20 µM; 330,000 compounds, 0.02% hits;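 active means highest replicate inhibition of at least 40%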
#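 material = purified tagged CAL PDZ domain construct (CerCALP) | compound dosing = 20 µM, one dose | times = 1 h at RT | measured by = fluorescence polarization from S- and P-plane intensities, G-factor corrected | read-out = inhibition from polarization loss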
# ATG4B inh: blocks human ATG4B protease cleavage of LC3 substrate. Q9Y4P1. ATG4B cleavage of LC3-PLA2, NBD-HPC fluorescence, 1 h. inhibition, % at 8.33 µM. 340,000 compounds, 0.51% hits; in the data active means inhibition above about 40%
# Target sequence (Q9Y4P1 whole entry, looked up): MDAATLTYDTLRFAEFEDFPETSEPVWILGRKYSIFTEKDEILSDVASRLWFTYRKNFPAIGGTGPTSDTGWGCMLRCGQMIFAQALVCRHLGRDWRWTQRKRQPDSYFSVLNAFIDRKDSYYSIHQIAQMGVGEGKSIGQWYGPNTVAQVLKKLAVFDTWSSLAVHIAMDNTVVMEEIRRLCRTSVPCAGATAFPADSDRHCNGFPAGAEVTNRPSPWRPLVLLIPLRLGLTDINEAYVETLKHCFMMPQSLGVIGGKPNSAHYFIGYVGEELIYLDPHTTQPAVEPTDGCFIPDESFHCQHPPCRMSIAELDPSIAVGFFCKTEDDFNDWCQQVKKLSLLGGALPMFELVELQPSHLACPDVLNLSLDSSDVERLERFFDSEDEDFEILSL
# SR-BI DiI-HDL act: activators of SR-BI mediated HDL lipid uptake; CHO ldlA[mSR-BI] cells, DiI-HDL uptake fluorescence, 3 h; 100 = double the neutral-control signal; activation, % at 12.5 µM; AID 504775; 320,000 compounds, 0.096% hits;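 active means mean replicate activation of at least 60% and every replicate at or above 60%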
#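 Test system: SR-BI-overexpressing, LDLR-lacking CHO cells. Measured by: DiI fluorescence, bottom read. Medium: Ham's F12 with 0.5% BSA, HEPES 25 mM, pH 7.4. Timing: 3 h uptake period with compound, 37 °C.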
# SR-BI DiI inh: blocks mouse SR-BI lipid uptake from DiI-HDL. Q61009. ldlA[mSR-BI] CHO cells, DiI-HDL uptake fluorescence, 3 h. inhibition, % at 12.5 µM. 320,000 compounds, 0.96% hits. AID 488896;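 active means mean replicate inhibition of at least 70% and a set share of replicates each scoring 70 or more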
# CAL PDZ FP-2: inhibitors of human CAL PDZ peptide binding | Q9HD26 | purified CAL PDZ, TMR-peptide fluorescence polarization, 1 h | inhibition, % at 24.9 µM | 300,000 compounds, 0.92% hits | AID 602252;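 active means mean inhibition of at least 30% with at least half of replicates also reaching 30%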
# A number is an active result; – = inactive; · = not tested or not shown; + = active, no number.
SMILES,CAL PDZ FP-1,ATG4B inh,SR-BI DiI-HDL act,SR-BI DiI inh,CAL PDZ FP-2
CCCCn1c(N)c(N(Cc2ccccc2OC)C(=O)c2sccc2C)c(=O)[nH]c1=O,–,–,–,–,–
CC(CCC(C)C(C)(C)C)[C@@H]1CC[C@H]2C3C[C@H](OS(O)(=S)=S)[C@H]4C[C@H](OS(O)(=S)=S)[C@@H](OS(O)(=S)=S)C[C@]4(C)[C@H]3CC[C@]12C (stereo not given in full) (tested in a mixture with another compound),–,84,–,–,–
COc1ccc(C)cc1NC(=O)C1CCCN1S(=O)(=O)c1ccccc1F (stereo not given),–,–,–,–,·
CCN(CC)c1nc(Nc2ccc([N+](=O)[O-])cc2)nc(N(CC)CC)n1,–,–,–,–,–
COc1ccc(NC(=O)CSc2nnc(-c3cccnc3)s2)cc1,–,–,–,–,–
COCCCNC(=S)N(CCCO)Cc1cc2cc3c(cc2[nH]c1=O)OCCO3,–,–,–,–,41.7
CN(Cc1ccc(Cl)c(Cl)c1)C(=O)c1ccccc1SCC(=O)N1CCCC1,–,–,–,–,–
COc1ccc(Cl)cc1NC(=O)c1ccccc1C,·,–,–,86,–
O=C(O)CC/C(=C\c1ccc(N2CCOCC2)c([N+](=O)[O-])c1)c1nc2ccccc2s1,–,–,–,–,–
Cc1[nH]nc(C(F)(F)F)c1N=NN1CCOCC1,–,–,–,–,–
CSCCC(NC(=O)c1ccccc1Cl)C(=O)NNC(=O)c1ccccc1O (stereo not given),–,–,–,–,–
Cc1ccc(S(=O)(=O)N2CCN(C(=O)COC(=O)/C=C/c3ccc([N+](=O)[O-])cc3)CC2)c(C)c1,–,–,–,–,–
O=C(NNC(=O)c1ccccc1O)c1ccc(-c2ccc([N+](=O)[O-])cc2)o1,–,–,–,121,–
O=C(NNC(=O)c1ccncc1)c1ccncc1,–,–,–,–,·
C=CC(C)n1c(Br)nc2c1c(=O)[nH]c(=O)n2C (stereo not given),·,–,–,–,–
O=C(CN1C(=O)C2C3C=CC(C3)C2C1=O)OCC(=O)c1ccc(Cl)cc1 (stereo not given),–,–,–,–,74
N#Cc1c(NC(=O)CSc2ncn[nH]2)sc2c1CCCC2,–,–,–,–,–
COc1ccccc1OCC(=O)NCCS(=O)(=O)N1CCN(c2ccc(F)cc2)CC1,–,–,–,–,54.4
CC1(C)Cc2c(c(N3CCCC3)nc3sc(C(=O)Nc4ccccc4)c(N)c23)CO1,–,–,–,76.3,–
C/C(=N\NC(=O)c1c(Cl)c(C)nn1C)c1ccc(NC(=O)COc2ccc(Cl)cc2C)cc1,–,–,–,71.8,–
COC(=O)C1=C(N)OC2=C(C(=O)CC(C)(C)C2)C1c1cc2c(cc1Cl)OCO2 (stereo not given),–,–,–,–,–
O=C(N1CCN(S(=O)(=O)c2ccc(Cl)cc2)CC1)n1ccnc1,–,–,65,–,–
N#Cc1c(NC(=O)CSC2=NCCS2)sc2c1CCCC2,–,–,–,82,·
COC(=O)c1ccccc1NC(=O)C1CCN(C(=O)c2cc(OC)cc(OC)c2)CC1,–,–,–,–,115
Oc1ccc(C[C@H]2CNC(=S)N2CC2CCCN2C[C@H](Cc2ccc(O)cc2)N2C[C@H](Cc3ccc(O)cc3)N(CC3CCCCC3)C2=S)cc1 (stereo not given in full),–,·,183,–,–
SMILES,CAL PDZ FP-1,ATG4B inh,SR-BI DiI-HDL act,SR-BI DiI inh,CAL PDZ FP-2
CN(CCOc1ccccc1)C(=O)c1ccc2c(c1)OCO2,–,–,–,–,62.0
CCOc1cccc2c1OC1(C)CC2NC(=O)N1c1cccc(Cl)c1 (stereo not given),·,–,·,·,93
O=C(c1c(Cl)cccc1Cl)N1CCN(c2ncccn2)CC1,–,–,–,–,–
CCn1c(C)nc2cc(C(=O)N/N=C/c3ccc(O)c(O)c3O)ccc21,–,–,–,–,–
C[N+](C)(C)CCCC(=O)c1ccc2c(c1)OCO2,–,–,–,–,·
COc1ccc(/C=N\NC(=O)c2ccc(-c3ccccc3)cc2)c(OC)c1OC,–,–,·,75,–
CCOC(=O)c1cc(C)n(CCc2ccccc2)c1C,·,–,–,80.2,–
COc1ccc(C(=O)Cn2cc[n+](C)c2)cc1,·,–,–,–,–
Cc1cccc(C)c1NC(=O)NCCCN1CCN(c2ccccc2)CC1,–,–,–,–,51.3
CC1CCCC(NC(=O)C2CCN(S(=O)(=O)c3cnc[nH]3)CC2)C1C (stereo not given),–,–,–,–,64.2
COC(=O)c1ccc(S(=O)(=O)NCCc2ccccc2OC)n1C,–,–,–,–,69.0
COc1ccc(CN2CC(=O)N(c3ccccc3OC)C2=S)cc1OC,–,–,–,–,–
COc1cc(OC)cc(C(=O)Nc2ccc3nc4n(c(=O)c3c2)CCCCC4)c1,–,–,–,–,–
Cc1ccc(-c2cc(-c3ccc(C)cc3O)[nH]n2)cc1,·,–,–,100.4,–
